Experimental data as given in ChEMBL document CHEMBL4834396, “Molecular Recognition and Imaging of Human Telomeric G-Quadruplex DNA in Live Cells: A Systematic Advancement of Thiazole Orange Scaffold To Enhance Binding Specificity and Inhibition of Gene Expression” (J Med Chem, 2021).
Activity calls are given as the source filed them. The calls are words filed in the database; no cut-off is given here.

How the values were obtained:
DNA = experiment: Binding affinity to ds26 DNA (unknown origin) assessed as equilibrium binding constant at 5 uM at 25 degreeC by […]; assay type: nucleic-acid assay
Summary of the method: (§1)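 Fluorescence titration: ligand 5 μM in 10 mM Tris-HCl pH 7.4 with 60 mM KCl, nucleic acid added until saturation, 25 °C. Keq from nonlinear fit of F/F0 to an independent-site model.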

Quadruplex DNA [1] = experiment: Binding affinity to c-myc promoter G-quadruplex DNA Pu22 (unknown origin) assessed as equilibrium binding constant at 5 uM at 25 degreeC by […]; assay type: nucleic-acid assay; summary of the method: as §1
Quadruplex DNA [2] = experiment: Binding affinity to telomeric Htg22 G-quadruplex DNA (unknown origin) assessed as fold increase in fluorescence signal at 5 uM under pH condition 7.4 by fluorescence method; assay type: nucleic-acid assay
Summary of the method: (§2)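 Ligand 5 μM with each nucleic acid at 15 μM in 10 mM Tris-HCl pH 7.4, 60 mM KCl; emission enhancement expressed as F/F0 against ligand without DNA.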

i-motif DNA = experiment: Binding affinity to promoter i-motif DNA (unknown origin) assessed as fluorescence signal at 5 uM under pH condition 7.4 by fluorescence method; assay type: nucleic-acid assay; summary of the method: as §2
Quadruplex DNA [3] = experiment: Binding affinity to telomeric Htg24 G-quadruplex DNA (unknown origin) at 5 uM at pH 7.4 by UV-spectrophotometric titration analysis; assay type: nucleic-acid assay
Summary of the method: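 UV-vis titration of ligand (5 μM) with Htg24 (0–15 μM) in 10 mM Tris-HCl pH 7.4 containing 60 mM KCl, added until saturation.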

Quadruplex DNA [4] = experiment: Binding affinity to c-myc promoter G-quadruplex DNA Pu27 (unknown origin) assessed as dissociation constant by isothermal titration calorimetric analysis; assay type: nucleic-acid assay
Summary of the method: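 ITC at 25 °C: DNA preannealed at 95 °C for 5 min, cooled and held at 4 °C overnight, in 25 mM KH2PO4, 60 mM KCl, pH 7.4, 0.5% DMSO. DNA 10 μM in cell, ligand 500 μM in syringe; 19 injections of 4 s, 150 s apart, 750 rpm stirring; blank heat subtracted before model fitting.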

Quadruplex DNA [5] = experiment: Binding affinity to telomeric Htg24 G-quadruplex DNA (unknown origin) assessed as decrease in peak intensity at guanine base G15 at 5 uM under pH condition 7.4 by spectrophotometric titration analysis; assay type: nucleic-acid assay
Quadruplex DNA [6] = experiment: Binding affinity to G4 quadruplex DNA in human HeLa cells assessed as increase in number of BG4 foci at 10 to 20 uM; assay type: cell-based; details: dose 10-20 µM
HeLa = experiment: Downregulation of hTERC mRNA expression in human HeLa cells at 5 to 20 uM by qRT-PCR analysis; assay type: functional, cell-based; details: dose 5-20 µM
Summary of the method: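 HeLa cells were treated with graded compound concentrations, then incubated 36 h. RNA was extracted with Trizol/chloroform, reverse transcribed and quantified by qRT-PCR. GAPDH served as internal control, with relative expression by the ΔΔCt method; three independent experiments, mean ± SD.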

[7] = Drug uptake in nucleolus of human U87 cells assessed as imaging of G-quadruplex at 5 uM for 30 mins followed by co-staining with DAPI and measured after 10 mins by confocal laser fluorescence microscopic analysis; assay type: ADME, subcellular; details: u-87mg atcc, 40 min
Summary of the method: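 Live U87 cells were co-stained with ligand (5 μM, 30 min) and DAPI (1 μM, 10 min). Confocal imaging used excitation at 402 nm for DAPI and 488 or 571 nm for the ligand.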

[8] = Drug uptake in nucleolus of human U87 cells assessed as change in fluorescence signal at 5 uM for 30 mins co-stained with DAPI for 10 mins followed by treating with RNase and measured after 30 mins by confocal laser fluorescence microscopic analysis; assay type: ADME, subcellular; details: u-87mg atcc, 1.167 h, time 70 min
[9] = Drug uptake in nucleolus of human U87 cells assessed as disappearance of fluorescence signal at 5 uM for 30 mins co-stained with DAPI for 10 mins followed by treating with DNase and measured after 30 mins by confocal laser fluorescence microscopic analysis; assay type: ADME, subcellular; details: u-87mg atcc, 1.167 h, time 70 min
Quadruplex DNA [10] = experiment: Binding affinity to G4 quadruplex DNA in human U87 cells assessed as increase in BG4-induced fluorescence signal at 5 uM incubated for 30 mins by immunofluorescence based confocal microscopic analysis; assay type: cell-based
Summary of the method: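 U87 cells fixed in 4% paraformaldehyde for 15 min, permeabilized with 0.1% Triton X-100 at 37 °C for 30 min, blocked with 5% goat serum for 3 h. BG4 antibody 3 h at 37 °C, then DyLight 405 anti-mouse IgG 3 h at 37 °C, then ligand 5 μM for 30 min. Confocal imaging for co-localization.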

PC-3 = experiment: Antiproliferative activity against human PC-3 cells assessed as reduction in cell viability […] by MTT assay; assay type: functional, cell-based
16HBE14o- = experiment: Cytotoxicity against human 16HBE14o- cells assessed as cell viability incubated for 48 hrs by MTT assay; assay type: cell-based; details: 36 h, in the assay text read “36 hrs” for “48 hrs”
Summary of the method: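 Cells were plated and grown 48 h at 37 °C, 5% CO2, in DMEM with 10% FBS. They were then given graded ligand concentrations for 36 h and treated with MTT (5 mg/ml) for 4 h in the dark. Formazan was dissolved in DMSO and absorbance read at 577 nm. IC50 was taken from a sigmoidal dose–response fit; three independent experiments.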

[11] = system: Quadruplex DNA [UNDEFINED MUTATION]; experiment: Effect on confirmation of telomeric Htg24 G-quadruplex DNA G16C mutant (unknown origin) assessed as parallel topology at 5 uM at pH 7.4 by circular dichroism analysis; assay type: nucleic-acid assay; details: Homo sapiens
Summary of the method: (§3)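 CD spectra recorded on G4-DNA and ligand, each at 5 μM, in 10 mM Tris-HCl, pH 7.4, with 60 mM KCl. Scan range 220–340 nm in a 1 mm quartz cuvette, 1 nm bandwidth and step, 0.5 s/point. Each spectrum is the average of three scans.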

[12] = system: Quadruplex DNA [UNDEFINED MUTATION]; experiment: Effect on confirmation of telomeric Htg24 G-quadruplex DNA T19G mutant (unknown origin) assessed as hybrid topology at 5 uM at pH 7.4 by circular dichroism analysis; assay type: nucleic-acid assay; details: Homo sapiens; summary of the method: as §3
[13] = system: Quadruplex DNA [UNDEFINED MUTATION]; experiment: Effect on confirmation of telomeric Htg24 G-quadruplex DNA G22T mutant (unknown origin) assessed as hybrid topology at 5 uM at pH 7.4 by circular dichroism analysis; assay type: nucleic-acid assay; details: Homo sapiens; summary of the method: as §3
[14] = system: Quadruplex DNA [UNDEFINED MUTATION]; experiment: Binding affinity to telomeric Htg24 G-quadruplex DNA T6G mutant (unknown origin) assessed as negative fluorescence signal at 5 uM under pH condition 7.4 by fluorescence titration analysis; assay type: nucleic-acid assay; details: Homo sapiens
Summary of the method: (§4)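 Ligand held at 5 μM and mixed with each Htg24 point mutant in Tris-HCl buffer containing 60 mM KCl, pH 7.4. Fluorescence was read, and the signal change was computed as (F mutant − F wild type)/F wild type.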

[15] = system: Quadruplex DNA [UNDEFINED MUTATION]; experiment: Binding affinity to telomeric Htg24 G-quadruplex DNA G17T mutant (unknown origin) assessed as negative fluorescence signal at 5 uM under pH condition 7.4 by fluorescence titration analysis; assay type: nucleic-acid assay; details: Homo sapiens
Summary of the method: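 Ligand 5 μM mixed with wild-type or point-mutant Htg24 in Tris-HCl buffer with 60 mM KCl; signal change calculated as (F mutant − F wild type)/F wild type.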

[16] = system: Quadruplex DNA [UNDEFINED MUTATION]; experiment: Binding affinity to telomeric Htg24 G-quadruplex DNA G21T mutant (unknown origin) assessed as strong fluorescence signal at 5 uM under pH condition 7.4 by fluorescence titration analysis; assay type: nucleic-acid assay; details: Homo sapiens; summary of the method: as §4
[17] = system: Quadruplex DNA [UNDEFINED MUTATION]; experiment: Binding affinity to telomeric Htg24 G-quadruplex DNA G15T mutant (unknown origin) assessed as fluorescence signal at 5 uM under pH condition 7.4 by fluorescence titration analysis; assay type: nucleic-acid assay; details: Homo sapiens

- Kb (DNA): 367000 M⁻¹
- Kb (Quadruplex DNA [1]): 309000 M⁻¹
- fold change (FC) (Quadruplex DNA [2]): 120
- fold change (FC) (i-motif DNA): 1
- Activity (Quadruplex DNA [3]): Active
- Kd (Quadruplex DNA [4]): 3.27 µM
- Activity (Quadruplex DNA [5]): Active
- Drug uptake [7]: Active
- Drug uptake [8]: Not Active
- Drug uptake [9]: Active
- IC50 (PC-3): 12.8 µM
- Activity [11]: Active
- Activity [12]: Active
- Activity [13]: Active
- Activity [14]: Active
- Activity [15]: Active
- Activity [16]: Active
- Activity [17]: inactive
SMILES: CN(C)c1ccc(/C=C/c2cc(/C=C3\Sc4ccccc4N3CCCN3CCOCC3)c3ccccc3[n+]2C)cc1.[I-]
- Activity (Quadruplex DNA [6]): Active
- Activity (HeLa): Active
- Activity (Quadruplex DNA [10]): Active
- IC50 (16HBE14o-): 52.3 µM
